Reference: ChEMBL document CHEMBL4513216, “Probing the Open Global Health Chemical Diversity Library for Multistage-Active Starting Points for Next-Generation Antimalarials” (ACS Infect Dis, 2020)

Assay: Toxicity liver stage against HepG2, at 10uM
Assay type: cell-based
Design: test concentration 10 uM, cell line HepG2-A16-CD81EGFP
Conditions: human, HepG2-A16-CD81EGFP cells; read-out: INHIBITION
In short: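 Uninfected HepG2-A16-CD81EGFP cells, 3 × 10^3 per well, 1536-well, plated on prespotted compound at 10 μM final, parasite-free screening media added to match infected plates; puromycin 10 μM positive, DMSO 0.5% negative; run in parallel with 48 h PbLuc assay at 37 °C, 5% CO2; viability by CellTiter-Glo luminescence, normalized to controls.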

Compound COc1ccc(Br)cc1SCCCS(C)(=O)=O has a cytotoxicity at 10 µM of 3.85%.

Work on CNCc1ccc(Oc2cncc(C)n2)cc1 yielded a cytotoxicity at 10 µM of 7.1%.

In the case of Cc1cnc(N2CC3(CCN(S(=O)(=O)C4CC4)C3)C2)nc1, the cytotoxicity at 10 µM was -109%.

With CCc1noc(CCC(=O)N2CCC(c3ccn[nH]3)C2)n1 (configuration not stated) the cytotoxicity at 10 µM was 6.03%.

Compound O=C(C1CC1)N(CCc1ccccc1)C1CCOC1 (configuration not stated) has a cytotoxicity at 10 µM of -6.93%.

With CCCS(=O)(=O)N1CC[C@H]2O[C@H](c3nnc(C)o3)CC[C@H]21 the cytotoxicity at 10 µM was -77.4%.

O=C(N[C@H]1CN(c2ccncc2)C[C@@H]1C1CC1)C1CCOCC1 gave a cytotoxicity at 10 µM of -11.8%.

Work on Cc1noc2ncc(C(=O)NCC3CCCOC3)cc12 (configuration not stated) yielded a cytotoxicity at 10 µM of -8.42%.

Work on Cc1ccccc1C(=O)NCCC(=O)NS(=O)(=O)c1cccnc1 yielded a cytotoxicity at 10 µM of -11.6%.

Work on Cc1ccc(NC(=O)N2CC[C@@H](O)C2)c(-c2nc(C3CC3)no2)c1 yielded a cytotoxicity at 10 µM of -4.16%.

COc1ccc(CNC[C@H]2COCc3nc4cccnc4n32)cc1 showed a cytotoxicity at 10 µM of -0.61%.

Work on Cc1nnc(NC(=O)N2CCC(N3CCCCC3)CC2)s1 yielded a cytotoxicity at 10 µM of 7.15%.

COC(=O)[C@@H]1CCCN1C(=O)c1cn(CCCc2ccccc2)nn1 showed a cytotoxicity at 10 µM of 3.15%.

In the case of O=C(NCCN1CCOCC1)c1ccc(-c2ccc(F)cc2)nc1O, the cytotoxicity at 10 µM was 2.25%.

Work on CC(C)(C)NC(=O)C1CCCCN1Cc1nccn1CC(F)(F)F (configuration not stated) yielded a cytotoxicity at 10 µM of 6.21%.

In the case of CSC1(CNC(=O)N(C)Cc2sccc2C)CCOCC1, the cytotoxicity at 10 µM was -57.4%.

In the case of O=C(N1CCC(O)(C(F)(F)F)C1)C1(c2cccc(Cl)c2)CC1 (configuration not stated), the cytotoxicity at 10 µM was -2.72%.

CC(C)(C)c1ncc2c(n1)CN(C(=O)C(C)(C)n1cccc1)C2 gave a cytotoxicity at 10 µM of -120%.

Compound CCOC(=O)N(C)C1CCN(Cc2ccsc2)CC1 has a cytotoxicity at 10 µM of -0.572%.

For COc1c(F)cc(CN2CCC3(CC2)C(C(=O)O)CC(=O)N3C)cc1Cl (configuration not stated), the cytotoxicity at 10 µM was 5.13%.

In the case of CCNC(=O)CNC(=O)Nc1c(F)cc(F)cc1-c1ccccc1, the cytotoxicity at 10 µM was -7.55%.

With CCN(CC1CCCO1)C(=O)Nc1cccc(N2CCOCC2)c1 (configuration not stated) the cytotoxicity at 10 µM was 8.44%.

For CCOCC(O)CN1CCN(C(=O)c2cc(C)ccc2OC)CC1 (configuration not stated), the cytotoxicity at 10 µM was 5.35%.

For Cc1cc(NC2CC3(CCN(Cc4csc(C)n4)C3)C2)ncn1 (configuration not stated), the cytotoxicity at 10 µM was -2.34%.

CC(C)=CCC1(C(=O)O)CCCN(c2ccnc(C)n2)C1 (configuration not stated) showed a cytotoxicity at 10 µM of -0.842%.

Work on CCCc1cc(NC2CCc3nc(C(C)C)nn3C2)n2ncnc2n1 (configuration not stated) yielded a cytotoxicity at 10 µM of -1.41%.

In the case of COCCC1(C(=O)O)CCCN(c2cc(C)c3ccccc3n2)C1 (configuration not stated), the cytotoxicity at 10 µM was -38.7%.

Work on Cc1ccc(-c2n[nH]cc2CNCC2CCN(CC(C)O)CC2)cc1 (configuration not stated) yielded a cytotoxicity at 10 µM of -16.6%.

In the case of Cc1nn(C(C)C)c(C)c1S(=O)(=O)Nc1cccc(F)c1, the cytotoxicity at 10 µM was -0.335%.

In the case of Cc1ccc(N2CCC3(CCC(=O)N3Cc3ccncc3)CC2)nn1, the cytotoxicity at 10 µM was -110%.

COc1ncc(C2CC(=O)NCc3nc4ccccn4c32)cn1 (configuration not stated) showed a cytotoxicity at 10 µM of -9.75%.

Work on NC(=O)c1ccc(N2CCN(Cc3c(Cl)cncc3Cl)CC2)nc1 yielded a cytotoxicity at 10 µM of 10.6%.

Compound Cc1cnn(CC2CCCN2Cc2ncc(-c3ccc(F)cc3)o2)c1 (configuration not stated) has a cytotoxicity at 10 µM of -17.6%.

COCCC(=O)N1CCC(c2ncncc2-c2ccnc(N)c2)C1 (configuration not stated) gave a cytotoxicity at 10 µM of -2.68%.

COc1cc(CNCc2ccnc(N3CCOCC3)c2)cc(OC)c1 showed a cytotoxicity at 10 µM of 6.1%.

In the case of O=C(Nc1cccnc1)[C@H]1CN(Cc2cccs2)C[C@H]2OCC[C@@H]12, the cytotoxicity at 10 µM was -109%.

CC(C)(CNC(=O)OC(C)(C)C)NC(=O)C1CC(=O)N(C2CC2)C1 (configuration not stated) gave a cytotoxicity at 10 µM of 14.3%.

Work on O=C(Nc1nncs1)C1CSCN1C(=O)C1CCCC1 (configuration not stated) yielded a cytotoxicity at 10 µM of 11.3%.

In the case of CCOc1ccc(C(=O)CCC(=O)NCc2cncn2CC)cc1C, the cytotoxicity at 10 µM was 0.902%.

Work on O=C(NCC(O)c1ccsc1)Nc1cccs1 (configuration not stated) yielded a cytotoxicity at 10 µM of -8.29%.

With NC(=O)N1C[C@@H]2CN(C(=O)c3ccco3)C[C@@H]2C1 the cytotoxicity at 10 µM was -2.54%.

Compound Cc1nnc([C@H]2C[C@@H]3CCN(Cc4ccc(C)o4)C[C@H]3O2)[nH]1 has a cytotoxicity at 10 µM of -2.1%.

Work on Clc1ccc(CNc2cnn(CCN3CCOCC3)c2)cc1Cl yielded a cytotoxicity at 10 µM of 3.2%.

Work on Cc1cc(NC(=O)CN2C(=O)CC(C)(C)c3ccccc32)no1 yielded a cytotoxicity at 10 µM of -3.29%.

Work on COCCN1CCN(CC2CCCCO2)CC1 (configuration not stated) yielded a cytotoxicity at 10 µM of 6.29%.

In the case of Cc1nc(CN(C)C2CCN(Cc3nc4ccccc4s3)C2)no1 (configuration not stated), the cytotoxicity at 10 µM was -4.27%.

Compound CC(C)CCN1CCN(Cc2nc(C3CC3)no2)CC1 has a cytotoxicity at 10 µM of -8.77%.

COC[C@]12COC[C@H]1CN(Cc1cccnc1OC)C2 showed a cytotoxicity at 10 µM of -9.83%.

Work on CC(C)OCCCNC(=O)CS(=O)(=O)Cc1ccc(Cl)c(Cl)c1 yielded a cytotoxicity at 10 µM of -9.7%.

CCCn1nc2c(cc1=O)CN(C(C)C(=O)Nc1nccs1)CC2 (configuration not stated) showed a cytotoxicity at 10 µM of -1.99%.

CC(=O)N1CCCC(Cc2cnc(-c3c(C)nn(C)c3C)cn2)C1 (configuration not stated) gave a cytotoxicity at 10 µM of -1.37%.

CN(C)C(=O)CN1C(=O)CCC12CCN(Cc1cccs1)CC2 gave a cytotoxicity at 10 µM of -2.6%.

In the case of O=C(C1=CCCC1)N1CCC[C@]2(C[C@@H](OCc3ccccn3)CO2)C1, the cytotoxicity at 10 µM was 9.79%.

Compound Cc1cc(C(=O)NCC(Cc2cccc(F)c2)N2CCCCC2=O)no1 (configuration not stated) has a cytotoxicity at 10 µM of 2.68%.

COc1cccc([C@@H]2CCN(Cc3ccc4ccccc4n3)C[C@H]2O)c1 gave a cytotoxicity at 10 µM of -16.5%.

Cn1nc(Br)c2c(=O)n(CCc3ccccc3)cnc21 gave a cytotoxicity at 10 µM of -1.4%.

In the case of CCN(Cc1ccccc1)C(=O)CN1CCCCC1Cn1cncn1 (configuration not stated), the cytotoxicity at 10 µM was 7.15%.

Compound O=c1oc2ccccc2n1CCCN1CCCC1c1ccc(O)cc1 (configuration not stated) has a cytotoxicity at 10 µM of 7.87%.

In the case of C=C(C)CN(CC)C(=O)c1cc(C)ccc1NS(C)(=O)=O, the cytotoxicity at 10 µM was 5.69%.

With CN1CCN(Cc2cnc3n2CCN(C(=O)c2cnccn2)C3)CC1 the cytotoxicity at 10 µM was -65.1%.

O=C(Cc1csc(-c2ccccc2F)n1)NCc1ccc(C(=O)O)cc1 gave a cytotoxicity at 10 µM of -3.85%.

In the case of COc1ccnc(N2CCCN(C(=O)CCc3cnn(C)c3)CC2)n1, the cytotoxicity at 10 µM was 17.7%.

Cc1nn(C)c2cn(CC(=O)N3CCc4ccccc4C3)nc12 showed a cytotoxicity at 10 µM of 8.41%.

In the case of COCCN1C[C@@H](c2ccccc2)[C@@]2(CCN(CC(=O)N(C)C)C2=O)C1, the cytotoxicity at 10 µM was 3.11%.

Work on Cc1ccc2cccc(S(=O)(=O)N(C)CC3CCN(C)C3)c2n1 (configuration not stated) yielded a cytotoxicity at 10 µM of 1.5%.

CC(NCc1ccccn1)c1ccc(N2CCN(C)CC2)c(F)c1 (configuration not stated) showed a cytotoxicity at 10 µM of -7.85%.

N#Cc1c(F)cccc1Nc1cnn(CC(=O)N2CCOCC2)c1 showed a cytotoxicity at 10 µM of 2.2%.

In the case of O=C(Cc1ccco1)N1C[C@H]2CCC[C@@]2(COCC2CC2)C1, the cytotoxicity at 10 µM was -108%.

Compound CCCOc1ccc(OCCN2CCOCS2(=O)=O)cc1 has a cytotoxicity at 10 µM of 5.56%.

In the case of CCC(CC)CS(=O)(=O)NC(=O)C1CCC1, the cytotoxicity at 10 µM was -6.8%.

Cc1noc(C)c1CN1CCN(Cc2ccncc2)c2ncccc2C1 gave a cytotoxicity at 10 µM of 5.51%.

In the case of O=C1CC(c2ccc(C(=O)O)cc2)c2cnn(Cc3ccco3)c2N1 (configuration not stated), the cytotoxicity at 10 µM was -0.869%.

Work on COCCOc1ccc(NC(=O)N2CCCC2c2cccs2)cn1 (configuration not stated) yielded a cytotoxicity at 10 µM of -3.17%.

Compound CCCS(=O)(=O)N1CCc2nc(N3CCOCC3)nc(N(C)C)c2C1 has a cytotoxicity at 10 µM of 15.5%.

In the case of CSCc1noc(-c2nc3c([nH]2)CCCNC3=O)n1, the cytotoxicity at 10 µM was -2.48%.

Work on COc1ccccc1COCC(O)CN(C)c1ccc(C)cc1C (configuration not stated) yielded a cytotoxicity at 10 µM of 9.6%.

CCNCc1ccc(OCc2ccc3c(c2)OCCO3)cc1 showed a cytotoxicity at 10 µM of 2.44%.

In the case of CN(C)Cc1cc(CC2(NCc3ccccc3Cl)COC2)no1, the cytotoxicity at 10 µM was 4.14%.

O=C(Nc1cccs1)N(CCO)CCOCC(F)(F)F gave a cytotoxicity at 10 µM of 3.84%.

In the case of Cc1c(C(=O)NCC2CCN(Cc3ccco3)C2)[nH]c2ccccc12 (configuration not stated), the cytotoxicity at 10 µM was 6.32%.

In the case of O=C(c1cccc2ccnn12)N1CCC[C@H]1CN1CCCC1, the cytotoxicity at 10 µM was -144%.

In the case of Cc1nnc(SCCC(=O)N(C)Cc2ccc(Cl)s2)[nH]1, the cytotoxicity at 10 µM was 14.4%.
